Experiments:
[1] = (§1) Inhibition of Dengue virus 2 NS2B-NS3 protease preincubated for 15 mins before Dabcyl- Lys-Gln-Arg-Arg-Gly-Arg-Ile-Glu-Edans substrate addition by fluorimetric assay; design: species or system dengue virus type 2
dengue virus type 2 [2] = assay: Inhibition of Dengue virus 2 NS2B-NS3 protease at 100 uM preincubated for 15 mins before Dabcyl- Lys-Gln-Arg-Arg-Gly-Arg-Ile-Glu-Edans substrate addition by fluorimetric assay
[3] = Cytotoxicity against BHK cells incubated for 48 hrs by MTT assay; type: cell-based, Mesocricetus auratus; conditions: hamster
Summary of the method: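 Nontransfected BHK cells, about 5×10⁴ per well, were treated the next day with various compound concentrations for 48 h. Viability was measured by MTT. CC50 is the concentration giving 50% of control cell number; mean of three independent experiments.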

[4] = Selectivity index, ratio of CC50 for BHK cells to IC50 for Dengue virus 2 infected in BHK-D2RepT cells; type: functional
Summary of the method: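 Selectivity index = CC50 / IC50. CC50 is from the 48 h MTT assay in nontransfected BHK cells; IC50 is from the 48 h luciferase read in BHK-D2RepT replicon cells, 96-well format.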

dengue virus type 2 [5] = assay: Antiviral activity against Dengue virus 2 infected in BHK-D2RepT cells assessed as reduction in viral replication incubated for 48 hrs by luciferase reporter replicon-based assay; type: functional, organism-based
Summary of the method: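 Cells used were BHK-D2RepT: BHK carrying a DENV-2 (New Guinea C) firefly-luciferase replicon, maintained in DMEM/10% FBS/200 μg/mL G418. Seeded at 5×10⁴ cells/well for 24 h, then exposed to compound for 48 h (DMSO <0.2%). Medium was replaced before the Bright-Glo luciferase read. Triplicate wells with six control wells. IC50 is the concentration giving 50% of control luciferase signal; mean of three independent experiments.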

dengue virus type 2 [6] = assay: as §1
dengue virus type 2 [7] = assay: Inhibition of Dengue virus 2 NS2B-NS3 protease at 12.5 uM preincubated for 15 mins before substrate addition
dengue virus type 2 [8] = assay: Inhibition of Dengue virus 2 NS2B-NS3 protease at 25 uM preincubated for 15 mins before substrate addition
dengue virus type 2 [9] = assay: Inhibition of Dengue virus 2 NS2B-NS3 protease at 50 uM preincubated for 15 mins before substrate addition

| Structure (SMILES) | IC50 [1] [µM] | inhibition (dengue virus type 2 [2]) [%] | further results |
| --- | --- | --- | --- |
| O=C(NCCCc1ccccc1)c1cc(/C=N/Nc2cccc(Br)c2)nc2ccccc12 | > 100 | 24.2 | – |
| O=C(NCCCCc1ccccc1)c1cc(/C=N/Nc2cccc(Br)c2)nc2ccccc12 | > 100 | 30.6 | – |
| NS(=O)(=O)c1ccc(N/N=C/c2cc(C(=O)NCCCCc3ccccc3)c3ccccc3n2)cc1 | > 100 | 29.4 | – |
| COc1c(C)c2c(c(O)c1C/C=C(\C)CCC(=O)O)C(=O)OC2 [MYCOPHENOLIC ACID] | – | – | CC50 at 48 h [3]: 1.9 µM; Ratio CC50/IC50 [4]: 2.7; IC50 (dengue virus type 2 [5]): 0.7 µM |
| CCOC(=O)c1cc(/C=N/N2C(=O)c3ccccc3C2=O)c(O)c(/C=N/N2C(=O)c3ccccc3C2=O)c1 | > 100 | 28 | – |
| CCOC(=O)c1cc(/C=N\NC(N)=S)c(O)c(/C=N\NC(N)=S)c1 | > 100 | 24.4 | – |
| CCOC(=O)c1cc(/C=N/NC(=O)c2ccc3c(c2)OCO3)c(O)c(/C=N/NC(=O)c2ccc3c(c2)OCO3)c1 | > 100 | 35.4 | – |
| NS(=O)(=O)c1ccc(N/N=C/c2cc(C(=O)N/N=C\Cc3ccccc3)c3ccccc3n2)cc1 | > 100 | 31.1 | – |
| CCOC(=O)c1cc(/C=N/NC(=O)Nc2ccccc2)c(O)c(/C=N/NC(=O)Nc2ccccc2)c1 | > 100 | 44.1 | – |
| COc1cc(/C=C/C(=O)CC(=O)/C=C/c2ccc(O)c(OC)c2)ccc1O [CURCUMIN] | – | – | CC50 at 48 h [3]: 14.8 µM; Ratio CC50/IC50 [4]: 3.5; IC50 (dengue virus type 2 [5]): 4.2 µM |
| O=C(N/N=C\CCc1ccccc1)c1cc(/C=N/Nc2cccc(C(F)(F)F)c2)nc2ccccc12 | > 100 | 20.9 | – |
| O=C(N/N=C\C=C\c1ccccc1)c1cc(/C=N/Nc2cccc(C(F)(F)F)c2)nc2ccccc12 | > 100 | 27.4 | – |
| O=C(NCCCc1ccccc1)c1cc(/C=N/Nc2cccc(Cl)c2)nc2ccccc12 | > 100 | 32.1 | – |
| Oc1c(/C=N/Nc2nc3ccccc3[nH]2)cccc1/C=N/Nc1nc2ccccc2[nH]1 | > 100 | 31.9 | – |
| O=C(CCCC(=O)/C(=C\c1ccc2c(c1)OCO2)CC(=O)c1ccccc1)OCCCl | 242 | – | – |
| NS(=O)(=O)c1ccc(N/N=C/c2cc(C(=O)NCCCc3ccccc3)c3ccccc3n2)cc1 | > 100 | 20.6 | – |
| COc1ccc(-c2csc(N3N=C(c4ccc([N+](=O)[O-])cc4)/C(=N\Nc4ccc(C(N)=O)cc4)C3=O)n2)cc1 | 220 | – | – |
| CCNC(=S)N/N=C\c1cc(C(=O)OCC)cc(/C=N\NC(=S)NCC)c1O | > 100 | 28.2 | – |

More lines, main results first:

| IC50 [1] [µM] | inhibition (dengue virus type 2 [2]) [%] | Structure (SMILES) | further results |
| --- | --- | --- | --- |
| 14.6 | – | CCOC(=O)c1cc(/C=N/Nc2ccc([N+](=O)[O-])cc2)c(O)c(/C=N/Nc2ccc([N+](=O)[O-])cc2)c1 | – |
| 48.6 | – | CCOC(=O)c1cc(C)c(O)c(/C=N/Nc2nc3ccccc3[nH]2)c1 | – |
| 7.83 | – | NS(=O)(=O)c1ccc(N/N=C/c2cc(C(=O)N/N=C/c3cccc(O)c3)c3ccccc3n2)cc1 | – |
| 39.5 | – | CCOC(=O)c1cc(/C=N/Nc2ccc(C(C)C)cc2)c(O)c(/C=N/Nc2ccc(C(C)C)cc2)c1 | CC50 at 48 h [3]: 29.7 µM; Ratio CC50/IC50 [4]: 3.7; IC50 (dengue virus type 2 [5]): 8 µM |
| 19.9 | – | O=C(N/N=C\CCc1ccccc1)c1cc(/C=N/Nc2cccc(Br)c2)nc2ccccc12 | – |
| 13.1 | – | CCOC(=O)c1cc(/C=N/Nc2nc3ccccc3[nH]2)c(O)c(/C=N/Nc2nc3ccccc3[nH]2)c1 | inhibition (dengue virus type 2 [6]): Dose-dependent effect; CC50 at 48 h [3]: 12.6 µM; Ratio CC50/IC50 [4]: 0.4; IC50 (dengue virus type 2 [5]): 35.9 µM |
| 29 | – | O=C(N/N=C/CCc1ccccc1)c1cc(/C=N/Nc2cccc(Cl)c2)nc2ccccc12 | – |
| 22 | – | O=C(N/N=C\C=C\c1ccccc1)c1cc(/C=N/Nc2cccc([N+](=O)[O-])c2)nc2ccccc12 | CC50 at 48 h [3]: 25 µM; Ratio CC50/IC50 [4]: 0.3; IC50 (dengue virus type 2 [5]): 74.9 µM |
| 29.5 | – | CCOC(=O)c1cc(/C=N/Nc2nc3ccccc3[nH]2)cc(/C=N/Nc2nc3ccccc3[nH]2)c1 | – |
| 19.8 | – | O=C(N/N=C\Cc1ccccc1)c1cc(/C=N/Nc2cccc(C(F)(F)F)c2)nc2ccccc12 | CC50 at 48 h [3]: 16.4 µM; Ratio CC50/IC50 [4]: 0.2; IC50 (dengue virus type 2 [5]): 73.4 µM |
| 7.46 | – | NS(=O)(=O)c1ccc(N/N=C/c2cc(C(=O)N/N=C\C=C\c3ccccc3)c3ccccc3n2)cc1 | inhibition (dengue virus type 2 [6]): Dose-dependent effect; inhibition (dengue virus type 2 [7]): 21.4%; inhibition (dengue virus type 2 [8]): 37.1%; inhibition (dengue virus type 2 [9]): 63.3% |
| 35.3 | – | O=C(O)c1cccc(N/N=C/c2cc(C(=O)NCCCCc3ccccc3)c3ccccc3n2)c1 | CC50 at 48 h [3]: 49.7 µM; Ratio CC50/IC50 [4]: 4.5; IC50 (dengue virus type 2 [5]): 11 µM |
| 36 | – | NS(=O)(=O)c1ccc(N/N=C/c2cc(C(=O)N/N=C\CCc3ccccc3)c3ccccc3n2)cc1 | – |
| 28.1 | – | O=C(N/N=C\Cc1ccccc1)c1cc(/C=N/Nc2cccc(Cl)c2)nc2ccccc12 | CC50 at 48 h [3]: 19.7 µM; Ratio CC50/IC50 [4]: 0.3; IC50 (dengue virus type 2 [5]): 61.3 µM |
| 14.3 | – | O=C(N/N=C\C=C\c1ccccc1)c1cc(/C=N/Nc2cccc(Cl)c2)nc2ccccc12 | – |
| 41.2 | – | O=C(O)c1cccc(N/N=C/c2cc(C(=O)NCCCc3ccccc3)c3ccccc3n2)c1 | CC50 at 48 h [3]: 64.3 µM; Ratio CC50/IC50 [4]: 2.1; IC50 (dengue virus type 2 [5]): 30.9 µM |
| 9.45 | – | O=C(N/N=C\Cc1ccccc1)c1cc(/C=N/Nc2cccc(Br)c2)nc2ccccc12 | CC50 at 48 h [3]: > 100 µM; Ratio CC50/IC50 [4]: >4.1; IC50 (dengue virus type 2 [5]): 24.7 µM |
